Source: PubChem BioAssay (The Scripps Research Institute Molecular Screening Center)
TRPN1 ag: zebrafish TRPN1 channel agonists, primary screen, cell-based, HEK293, calcium fluorescence. HEK293 zebrafish TRPN1-YFP, Fluo-8 calcium fluorescence; 100% = response to 87 µM carbachol. AID 1424, 2008. activation, % at 3 µM. hit rate 0.18% among 220,000. transient receptor potential cation channel N1 (TRPN1/NompC), Danio rerio;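 active = activation above its plate's cutoff, the mean activation of test wells on that plate plus 3 SD, cut at about 19% in these data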
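Assay system: Zebrafish TRPN1-YFP in HEK293 cells | Incubation: Dye loading 1 h at 37 °C, then 30 min room temperature | Measured by: Kinetic Fluo-8 fluorescence, ex 470-495, em 515-575 nm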
CHO parental Ca: ATP-evoked calcium signal inhibitors, parental CHO, primary screen, counter-screen for OX1R antagonist project, cell-based, fluorescence, Fluo-8 calcium dye | parental CHO-K1, ATP-induced calcium, Fluo-8 fluorescence | inhibition, % at 5.6 µM | hit rate 0.63% among 330,000;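 active = inhibition above that plate's mean sample inhibition plus 3 SD, cut at about 26% in these data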
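Measured by: calcium-sensitive Fluo-8 fluorescence / Test system: CHO parental line / Controls: ATP-challenged DMSO wells low, unchallenged DMSO wells high / Measure: % inhibition / Compound: single nominal dose of 5.6 µM per compound / Replicates: single well per compound, no replicates / Reagent: ATP as calcium-mobilizing challenge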
TRPML3 agonist: human TRPML3 channel agonists, primary screen, cell-based, HEK293 TRPML3-YFP, Fluo-8 calcium fluorescence, 3 µM | Mucolipin-3 (Homo sapiens), Q8TDD5 | 100% = the carbachol control signal | activation, % at 3 µM | hit rate 0.29% among 220,000;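 active = activation above its plate's cutoff, the mean activation of the plate's test wells plus 3 SD, cut at about 12% in these data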
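Material: TRPML3-YFP stable HEK293 cells | Dosing: One concentration, 3 µM nominal, 0.3% DMSO | Timing: 125 s total fluorescence read per well | Technique: Fluo-8 calcium dye fluorescence, ex 470-495, em 515-575 nm | Measure: Percent activation from peak-to-basal fluorescence ratio, scaled between DMSO and carbachol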
OX1R antag-1: antagonists of human orexin 1 receptor (OX1R). Orexin/Hypocretin receptor type 1 (Homo sapiens), O43613. inhibition, % at 6.6 µM. hit rate 1.8% among 330,000. OX1R-expressing cells, FRET antagonist read-out. AID 485270, 2010; in the data active = inhibition mostly above about 38%, no sharp cut-off; inactive = mostly below about 40%
Target sequence (O43613 whole entry, looked up): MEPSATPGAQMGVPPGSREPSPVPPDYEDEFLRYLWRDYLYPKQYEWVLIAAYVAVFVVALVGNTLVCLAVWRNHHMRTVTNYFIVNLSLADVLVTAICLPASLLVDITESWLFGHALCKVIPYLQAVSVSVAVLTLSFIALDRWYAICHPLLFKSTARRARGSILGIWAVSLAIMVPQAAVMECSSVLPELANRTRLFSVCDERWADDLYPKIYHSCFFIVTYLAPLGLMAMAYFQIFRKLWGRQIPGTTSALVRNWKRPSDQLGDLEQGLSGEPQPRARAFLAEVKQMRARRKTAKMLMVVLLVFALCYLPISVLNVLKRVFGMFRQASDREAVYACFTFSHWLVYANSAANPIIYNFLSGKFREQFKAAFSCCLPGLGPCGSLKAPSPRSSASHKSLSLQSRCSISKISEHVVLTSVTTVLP
OX1R antag-2: OX1R (HCRTR1) antagonists, primary screen, fluorescence, CHO/OX1R cells, Fluo-8 calcium, orexin A | Orexin/Hypocretin receptor type 1 (Homo sapiens), O43613 | Fluo-8 calcium fluorescence | inhibition, % at 5 µM | hit rate 0.43% among 330,000 | AID 434989, 2010;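 active = inhibition above its plate's threshold, mean inhibition of all tested compounds on the plate plus 3 SD, cut at about 37% in these data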
A number is an active result; . = inactive; / = no result given. Compounds with a hit are over-represented: about 2.5% of the library has one in this group of screens.

SMILES	TRPN1 ag	CHO parental Ca	TRPML3 agonist	OX1R antag-1	OX1R antag-2
Cc1ccc(OCCNS(=O)(=O)c2ccc(N3CCCC3=O)cc2)cc1	.	.	.	.	.
O=C(Nc1ccc(Oc2ccccc2)cc1)C1CCN(c2c3c(nc4ncnn24)CCC3)CC1	.	49	.	.	36
O=C(Nc1ccc(Cl)cc1)OCc1ccccn1	.	40	.	.	.
Cc1ccc(NC(=O)CSc2cccc[n+]2[O-])c([N+](=O)[O-])c1	.	.	.	69	.
O=C1NC2(CCCCC2)C(=O)N1Cc1cccc(C(F)(F)F)c1	.	.	.	.	.
CCN(C[C@H]1N[C@@](C)(C(=O)OC)[C@H]2C(=O)N(C)C(=O)[C@@H]12)S(=O)(=O)c1ccc(C(F)(F)F)cc1	/	.	/	.	.
CCS(=O)(=O)Nc1cccc(-c2ccc3nnc(-c4cccnc4)n3n2)c1	/	.	/	35	.
COc1ccc(CN(C(=O)CSc2nnc(-c3ccccc3F)o2)c2ccc(F)cc2)cc1	.	26.4	.	.	.
Cc1ccc(S(=O)(=O)NCc2ccncc2)cc1C	.	33	.	.	41
Cc1ccc(NC(=O)C2CCN(S(=O)(=O)c3c(C)n[nH]c3C)CC2)c(C)c1	/	.	/	.	.
Cc1cc(C)c(NC(=O)C2CCCO2)c(C)c1NC(=O)C1CCCO1 (stereo not given)	/	.	/	.	.
CCOC(=O)c1c(C)[nH]c(C)c1S(=O)(=O)NCc1ccccc1OCC	/	.	/	62.3	.
COCCNC(=O)CNC(=S)N(CCCN1CCOCC1)Cc1cccs1	.	.	.	.	.
O=C(COC(=O)c1ccc([N+](=O)[O-])o1)NC1CCCc2ccccc21 (stereo not given)	/	.	/	.	.
O=C(CSc1cccc[n+]1[O-])Nc1cc([N+](=O)[O-])ccc1Cl	.	.	.	43	.
O=C(c1sc2cc([N+](=O)[O-])ccc2c1Cl)N1CCOCC1	.	.	.	75	.
CCOC(=O)c1c(NC(=O)CN2CCN(C(=O)c3ccco3)CC2)sc2c1CCCC2	.	60	.	.	70
CCOC(=O)Nc1nc(C)c(C(=O)c2ccc(Cl)cc2)s1	.	.	.	.	.
COc1ccccc1OCC(=O)Nc1ccc(S(=O)(=O)N2CCCCCC2)cc1	.	.	.	.	.
COc1ccc(NC(=O)CC(C)c2ccccc2)cc1S(=O)(=O)N1CCOCC1 (stereo not given)	/	.	/	.	.
COc1cc2c(cc1NC(=O)CSc1nnc(Cc3cccs3)n1Cc1ccco1)oc1ccccc12	.	.	.	.	.
CC1=NN(c2nc3ccccc3[nH]2)C(=O)C1Cc1ccccc1 (stereo not given)	.	.	.	.	.
CC1(C)C(=O)NCCN1C(=O)CC1C(=O)NCCN1Cc1cccc(C(F)(F)F)c1 (stereo not given)	/	.	/	.	.
CC(=O)Nc1ccc(-n2nnnc2SCC(=O)NCc2cccs2)cc1	.	.	.	.	.
Cc1ccc(F)cc1N=Cc1c(O)c2ccccc2oc1=O	/	.	/	58	.
SMILES	TRPN1 ag	CHO parental Ca	TRPML3 agonist	OX1R antag-1	OX1R antag-2
CCN(CCNCC(O)COc1ccccc1C(C)C)c1cccc(C)c1 (stereo not given)	/	31	/	.	.
CC(C)N(Cc1ccccc1)C(=S)NC1CCCCC1	.	.	.	.	.
O=C(NCC(c1cccs1)N1CCOCC1)c1ccccc1NS(=O)(=O)c1ccc(Cl)c([N+](=O)[O-])c1 (stereo not given)	.	.	.	45	.
CCc1ccc(OCC(=O)Nc2ccc(-c3cc4ccccc4oc3=O)c(OC)c2)cc1	.	39.8	.	.	.
NC(=S)N1OC[C@@H]2COc3ccc4ccccc4c3[C@@H]21	.	.	.	.	.
Cc1nc(Nc2ccc(Cl)c(Cl)c2)sc1C(=O)Nc1ccccc1	.	.	.	69	.
O=C(COc1ccccc1)Nc1ccccc1NS(=O)(=O)c1cccs1	.	.	.	.	.
O=S(=O)(Cc1ccc(Cl)cc1)NCc1ccc2c(c1)OCO2	/	.	/	.	.
O=C(Nc1cc(Cl)ccc1-n1cncn1)c1ccc([N+](=O)[O-])o1	/	.	/	48	.
